Structures are written as SMILES. Converted amounts (≈) assume the structure as drawn. Bounds are passed on as bounds.

System in one series: not listed separately
Kind of series: Antimitotic activity in rat ASK cells assessed as reversal of astrocyte formation at 20 ug/mL. The series is classed as functional.
Details: not given
Summed up:
(§1)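 Cultured rat glioma (ASK) cells were used, following Swanson et al. The antimitotic read-out was the dose giving 100% reversal of astrocyte conversion. Pure lignans were tested across a range of concentrations.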
Consider `COc1cc(-c2c3c(c(O)c4cc5c(cc24)OCO5)COC3=O)cc(OC)c1OC` [DEHYDROPODOPHYLLOTOXIN], for which the Activity turned out to be 100%.
`COc1cc([C@@H]2c3cc4c(cc3C[C@H]3COC(=O)[C@@H]32)OCO4)cc(OC)c1OC` [DESOXYPODOPHYLLOTOXIN]: the Activity is 100%.

In another series the test system is P388. Briefly: Cytotoxicity in mouse P388 cells. The note with it: read-out: ED50 (the source's name). It counts as functional.
On to `COc1cc(-c2c3c(c(O)c4cc5c(cc24)OCO5)COC3=O)cc(OC)c1OC` [DEHYDROPODOPHYLLOTOXIN], for which the EC50 is more than 5 µg/mL.
`COc1cc([C@@H]2c3cc4c(cc3C[C@H]3COC(=O)[C@@H]32)OCO4)cc(OC)c1OC` [DESOXYPODOPHYLLOTOXIN]: the EC50 turned out to be 0.002 µg/mL (≈ 0.00502 µM).

System in the next series: not listed separately
Kind of series: Cytotoxicity against human KBV1 cells. The series is classed as functional. The conditions noted are these: KB-V1, read-out: ED50 (the source's name).
Take `COc1cc(-c2c3c(c(O)c4cc5c(cc24)OCO5)COC3=O)cc(OC)c1OC` [DEHYDROPODOPHYLLOTOXIN]: the EC50 turned out to be 13 µg/mL (≈ 31.7 µM).
With `COc1cc([C@@H]2c3cc4c(cc3C[C@H]3COC(=O)[C@@H]32)OCO4)cc(OC)c1OC` [DESOXYPODOPHYLLOTOXIN], the EC50 worked out at 0.06 µg/mL (≈ 0.151 µM).

System in the next series: not listed separately
Kind of series: Cytotoxicity against human BC1 cells. It counts as functional. The note with it: read-out: ED50 (the source's name).
`COc1cc(-c2c3c(c(O)c4cc5c(cc24)OCO5)COC3=O)cc(OC)c1OC` [DEHYDROPODOPHYLLOTOXIN]: the EC50 was 15.2 µg/mL (≈ 37 µM).
For the compound `COc1cc([C@@H]2c3cc4c(cc3C[C@H]3COC(=O)[C@@H]32)OCO4)cc(OC)c1OC` [DESOXYPODOPHYLLOTOXIN], the EC50 was determined as 0.001 µg/mL (≈ 0.00251 µM).

System in another series: not listed separately
Briefly: Antimitotic activity in rat ASK cells assessed as reversal of astrocyte formation at 100 ug/mL. It counts as functional.
Details: not given
Summed up: as §1
Turning to `COc1cc(-c2c3c(c(O)c4cc5c(cc24)OCO5)COC3=O)cc(OC)c1OC` [DEHYDROPODOPHYLLOTOXIN], the Activity amounted to 100%.
Still for that read-out and setting: the figure for `COc1cc([C@@H]2c3cc4c(cc3C[C@H]3COC(=O)[C@@H]32)OCO4)cc(OC)c1OC` [DESOXYPODOPHYLLOTOXIN] is 100%.

System in a further series: not listed separately
Briefly: Toxicity in brine shrimp. The note with it: artemia, in vivo. The series is classed as organism-based.
Broadly, the LC50 is the concentration that kills 50% of the test population. Low values mean greater toxicity, high ones lower toxicity. `COc1cc(-c2c3c(c(O)c4cc5c(cc24)OCO5)COC3=O)cc(OC)c1OC` [DEHYDROPODOPHYLLOTOXIN] registered an LC50 of 255 µg/mL (≈ 621 µM).

System in another series: not listed separately
Briefly: Antimitotic activity in rat ASK cells assessed as reversal of astrocyte formation at 0.0064 ug/mL. The series is classed as functional.
Details: not given
In a few lines:
as §1
`COc1cc(-c2c3c(c(O)c4cc5c(cc24)OCO5)COC3=O)cc(OC)c1OC` [DEHYDROPODOPHYLLOTOXIN]: the Activity was 0%.
On to `COc1cc([C@@H]2c3cc4c(cc3C[C@H]3COC(=O)[C@@H]32)OCO4)cc(OC)c1OC` [DESOXYPODOPHYLLOTOXIN], for which the Activity was determined as 0%.

The subject of the next series is HT. Briefly: Cytotoxicity against human HT cells. It counts as functional. The conditions noted are these: read-out: ED50 (the source's name).
Consider `COc1cc(-c2c3c(c(O)c4cc5c(cc24)OCO5)COC3=O)cc(OC)c1OC` [DEHYDROPODOPHYLLOTOXIN], for which the EC50 worked out at 9.7 µg/mL (≈ 23.6 µM).
Turning to `COc1cc([C@@H]2c3cc4c(cc3C[C@H]3COC(=O)[C@@H]32)OCO4)cc(OC)c1OC` [DESOXYPODOPHYLLOTOXIN], the EC50 is 0.003 µg/mL (≈ 0.00753 µM).

For the next series, the system named is Col2. Kind of series: Cytotoxicity against human Col2 cells. The series is classed as functional. The conditions noted are these: read-out: ED50 (the source's name).
`COc1cc(-c2c3c(c(O)c4cc5c(cc24)OCO5)COC3=O)cc(OC)c1OC` [DEHYDROPODOPHYLLOTOXIN]: the EC50 was determined as 8.9 µg/mL (≈ 21.7 µM).
For the compound `COc1cc([C@@H]2c3cc4c(cc3C[C@H]3COC(=O)[C@@H]32)OCO4)cc(OC)c1OC` [DESOXYPODOPHYLLOTOXIN], the EC50 was determined as 0.01 µg/mL (≈ 0.0251 µM).

System in the next series: not listed separately
Briefly: Cytotoxicity against human U373 cells. It counts as functional, U-373MG ATCC. The conditions noted are these: U373 MG, read-out: ED50 (the source's name).
As for `COc1cc(-c2c3c(c(O)c4cc5c(cc24)OCO5)COC3=O)cc(OC)c1OC` [DEHYDROPODOPHYLLOTOXIN], the EC50 is more than 20 µg/mL.
Take `COc1cc([C@@H]2c3cc4c(cc3C[C@H]3COC(=O)[C@@H]32)OCO4)cc(OC)c1OC` [DESOXYPODOPHYLLOTOXIN]: the EC50 worked out at 0.001 µg/mL (≈ 0.00251 µM).

A further series relates to ZR-75-1. Kind of series: Cytotoxicity against human ZR-75-1 cells. The series is classed as functional. The conditions noted are these: read-out: ED50 (the source's name).
With `COc1cc(-c2c3c(c(O)c4cc5c(cc24)OCO5)COC3=O)cc(OC)c1OC` [DEHYDROPODOPHYLLOTOXIN], the EC50 was more than 20 µg/mL.
The same measure, in the same setting: as for `COc1cc([C@@H]2c3cc4c(cc3C[C@H]3COC(=O)[C@@H]32)OCO4)cc(OC)c1OC` [DESOXYPODOPHYLLOTOXIN], the figure is 2 µg/mL (≈ 5.02 µM).

System in another series: not listed separately
Briefly: Antimitotic activity in rat ASK cells assessed as reversal of astrocyte formation at 0.16 ug/mL. It counts as functional.
Details: not given
Summed up:
as §1
Take `COc1cc(-c2c3c(c(O)c4cc5c(cc24)OCO5)COC3=O)cc(OC)c1OC` [DEHYDROPODOPHYLLOTOXIN]: the Activity amounted to 0%.
Turning to `COc1cc([C@@H]2c3cc4c(cc3C[C@H]3COC(=O)[C@@H]32)OCO4)cc(OC)c1OC` [DESOXYPODOPHYLLOTOXIN], the Activity came out at 100%.

The subject of another series is LNCaP. Briefly: Cytotoxicity against human LNCAP cells. It counts as functional. The note with it: read-out: ED50 (the source's name).
As for `COc1cc(-c2c3c(c(O)c4cc5c(cc24)OCO5)COC3=O)cc(OC)c1OC` [DEHYDROPODOPHYLLOTOXIN], the EC50 worked out at 11.7 µg/mL (≈ 28.5 µM).
Take `COc1cc([C@@H]2c3cc4c(cc3C[C@H]3COC(=O)[C@@H]32)OCO4)cc(OC)c1OC` [DESOXYPODOPHYLLOTOXIN]: the EC50 came to 0.01 µg/mL (≈ 0.0251 µM).

System in another series: not listed separately
Kind of series: Antimitotic activity in rat ASK cells assessed as reversal of astrocyte formation at 0.8 ug/mL.
Details: not given
The series is classed as functional. In a few lines: as §1
For `COc1cc(-c2c3c(c(O)c4cc5c(cc24)OCO5)COC3=O)cc(OC)c1OC` [DEHYDROPODOPHYLLOTOXIN], the Activity is recorded as 0%.
Take `COc1cc([C@@H]2c3cc4c(cc3C[C@H]3COC(=O)[C@@H]32)OCO4)cc(OC)c1OC` [DESOXYPODOPHYLLOTOXIN]: the Activity worked out at 100%.

The subject of the next series is KB. Briefly: Cytotoxicity against human KB cells. The conditions noted are these: read-out: ED50 (the source's name). The series is classed as functional.
Regarding `COc1cc(-c2c3c(c(O)c4cc5c(cc24)OCO5)COC3=O)cc(OC)c1OC` [DEHYDROPODOPHYLLOTOXIN], the EC50 is 5 µg/mL (≈ 12.2 µM).
Still for that read-out and setting: as for `COc1cc([C@@H]2c3cc4c(cc3C[C@H]3COC(=O)[C@@H]32)OCO4)cc(OC)c1OC` [DESOXYPODOPHYLLOTOXIN], the figure is 0.05 µg/mL (≈ 0.125 µM).

In another series the test system is Lu1. Kind of series: Cytotoxicity against human Lu1 cells. It counts as functional. The note with it: read-out: ED50 (the source's name).
As for `COc1cc(-c2c3c(c(O)c4cc5c(cc24)OCO5)COC3=O)cc(OC)c1OC` [DEHYDROPODOPHYLLOTOXIN], the EC50 was determined as 10.6 µg/mL (≈ 25.8 µM).
The same measure, in the same setting: as for `COc1cc([C@@H]2c3cc4c(cc3C[C@H]3COC(=O)[C@@H]32)OCO4)cc(OC)c1OC` [DESOXYPODOPHYLLOTOXIN], the figure is 0.002 µg/mL (≈ 0.00502 µM).

System in the next series: not listed separately
Kind of series: Antimitotic activity in rat ASK cells assessed as reversal of astrocyte formation at 4 ug/mL.
Details: not given
It counts as functional. In a few lines:
as §1
With `COc1cc(-c2c3c(c(O)c4cc5c(cc24)OCO5)COC3=O)cc(OC)c1OC` [DEHYDROPODOPHYLLOTOXIN], the Activity came out at 0%.
Same read-out and setting: the figure for `COc1cc([C@@H]2c3cc4c(cc3C[C@H]3COC(=O)[C@@H]32)OCO4)cc(OC)c1OC` [DESOXYPODOPHYLLOTOXIN] is 100%.

The test system of the next series is A-431. Kind of series: Cytotoxicity against human A431 cells. The series is classed as functional. The conditions noted are these: read-out: ED50 (the source's name).
As to `COc1cc(-c2c3c(c(O)c4cc5c(cc24)OCO5)COC3=O)cc(OC)c1OC` [DEHYDROPODOPHYLLOTOXIN], the EC50 is more than 20 µg/mL.
For `COc1cc([C@@H]2c3cc4c(cc3C[C@H]3COC(=O)[C@@H]32)OCO4)cc(OC)c1OC` [DESOXYPODOPHYLLOTOXIN], the EC50 came to 4.3 µg/mL (≈ 10.8 µM).

System in a further series: not listed separately
Kind of series: Antimitotic activity in rat ASK cells assessed as reversal of astrocyte formation at 0.032 ug/mL. It counts as functional.
Details: not given
Summed up:
as §1
As for `COc1cc(-c2c3c(c(O)c4cc5c(cc24)OCO5)COC3=O)cc(OC)c1OC` [DEHYDROPODOPHYLLOTOXIN], the Activity turned out to be 0%.
Still for that read-out and setting: the figure for `COc1cc([C@@H]2c3cc4c(cc3C[C@H]3COC(=O)[C@@H]32)OCO4)cc(OC)c1OC` [DESOXYPODOPHYLLOTOXIN] is 100%.

Source of the values: ChEMBL document CHEMBL1147382, “Cytotoxic constituents from Hyptis verticillata” (J Nat Prod, 1993).
